Source: ChEMBL document CHEMBL4251567 (Eur J Med Chem, 2018)
Values belong to the compound of their own block, whether it stands above or below them.

Experiments:
[1] = molecular target: Histone deacetylase 1 (Homo sapiens) (UniProt Q13547); assay: Inhibition of HDAC1 in human HeLa-S3 cell lysates assessed as remaining activity at 8 x 10^-6 M preincubated for 15 mins followed by HDAC-Glo substrate addition measured after 30 to 40 mins by […] relative to control
[2] = molecular target: Histone deacetylase 2 (Homo sapiens) (UniProt Q92769); assay: Inhibition of HDAC2 in human HeLa-S3 cell lysates assessed as remaining activity at 1 x 10^-6 M preincubated for 15 mins followed by HDAC-Glo substrate addition measured after 30 to 40 mins by […] relative to control
Histone deacetylase 2 (Homo sapiens), sequence (Q92769 whole entry, canonical isoform): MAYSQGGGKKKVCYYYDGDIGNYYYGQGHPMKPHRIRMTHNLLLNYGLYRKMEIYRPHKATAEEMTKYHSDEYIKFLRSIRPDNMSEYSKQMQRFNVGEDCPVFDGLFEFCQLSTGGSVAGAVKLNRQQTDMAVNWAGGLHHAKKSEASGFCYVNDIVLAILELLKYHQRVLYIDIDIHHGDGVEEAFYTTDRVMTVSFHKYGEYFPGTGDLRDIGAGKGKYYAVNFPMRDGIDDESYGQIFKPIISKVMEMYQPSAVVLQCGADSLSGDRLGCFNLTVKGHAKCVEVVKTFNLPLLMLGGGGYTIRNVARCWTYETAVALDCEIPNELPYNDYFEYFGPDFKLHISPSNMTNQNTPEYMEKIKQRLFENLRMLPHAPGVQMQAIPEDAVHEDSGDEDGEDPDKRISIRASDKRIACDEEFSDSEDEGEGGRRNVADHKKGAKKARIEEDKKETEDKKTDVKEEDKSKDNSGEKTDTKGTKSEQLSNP
Method in brief: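 Same antibody-capture format as the other class I isoforms. HeLa-S3 lysate added at 100 μg/mL for HDAC1 and HDAC2, 1 h at 4 °C, then washed. Inhibitor in DMSO preincubated 15 min at RT; HDAC-Glo reagent added and luminescence read after 30-40 min. Concentrations are final. Signal corrected against a well without antibody; activity expressed as % of DMSO control.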

[3] = molecular target: Histone deacetylase 1 (Homo sapiens) (UniProt Q13547); assay: Inhibition of HDAC1 in human HeLa-S3 cell lysates assessed as remaining activity at 2 x 10^-6 M preincubated for 15 mins followed by HDAC-Glo substrate addition […] relative to control
[4] = molecular target: T1, Protein deacetylase HDAC6 (Homo sapiens) (UniProt Q9UBN7); assay: Inhibition of HDAC6 in human HeLa-S3 cell lysates assessed as remaining activity at 8 x 10^-7 M preincubated for 15 mins followed by HDAC-Glo substrate addition measured after 30 to 40 mins by […] relative to control
T1 sequence (whole entry): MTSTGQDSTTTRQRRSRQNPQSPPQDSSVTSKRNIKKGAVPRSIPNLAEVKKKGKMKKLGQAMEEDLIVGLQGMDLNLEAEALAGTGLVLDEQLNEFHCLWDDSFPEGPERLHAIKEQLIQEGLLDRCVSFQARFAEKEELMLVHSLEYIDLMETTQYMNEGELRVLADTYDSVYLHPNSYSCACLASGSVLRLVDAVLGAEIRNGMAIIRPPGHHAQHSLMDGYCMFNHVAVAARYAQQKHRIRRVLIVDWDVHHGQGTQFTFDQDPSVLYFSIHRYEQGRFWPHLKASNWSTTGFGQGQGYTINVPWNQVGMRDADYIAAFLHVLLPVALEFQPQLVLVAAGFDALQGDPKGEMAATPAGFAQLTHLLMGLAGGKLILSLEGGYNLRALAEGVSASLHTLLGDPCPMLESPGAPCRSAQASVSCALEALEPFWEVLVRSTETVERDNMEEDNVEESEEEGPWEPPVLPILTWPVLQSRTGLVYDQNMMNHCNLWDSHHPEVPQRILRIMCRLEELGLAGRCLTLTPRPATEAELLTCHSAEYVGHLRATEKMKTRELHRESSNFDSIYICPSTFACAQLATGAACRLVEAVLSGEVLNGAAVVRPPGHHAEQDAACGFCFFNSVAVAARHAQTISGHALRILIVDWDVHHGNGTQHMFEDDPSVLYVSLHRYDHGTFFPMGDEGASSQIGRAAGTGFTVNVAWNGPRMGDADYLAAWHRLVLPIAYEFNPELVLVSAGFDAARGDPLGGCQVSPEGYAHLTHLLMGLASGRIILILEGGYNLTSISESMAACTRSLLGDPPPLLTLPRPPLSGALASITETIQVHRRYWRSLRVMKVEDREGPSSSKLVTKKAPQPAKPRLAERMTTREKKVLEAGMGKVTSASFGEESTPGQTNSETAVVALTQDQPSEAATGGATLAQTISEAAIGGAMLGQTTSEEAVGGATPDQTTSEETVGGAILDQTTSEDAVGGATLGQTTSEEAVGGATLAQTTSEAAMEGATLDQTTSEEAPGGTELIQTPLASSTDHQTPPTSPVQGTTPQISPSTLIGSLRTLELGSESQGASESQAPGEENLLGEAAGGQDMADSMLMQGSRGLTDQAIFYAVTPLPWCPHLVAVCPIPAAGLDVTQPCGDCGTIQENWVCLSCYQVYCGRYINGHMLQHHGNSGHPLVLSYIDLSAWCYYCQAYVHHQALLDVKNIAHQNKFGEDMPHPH
Method in brief: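 HDAC6 captured on an anti-HDAC6 antibody-coated plate (2 μg/mL, pH 9.4 carbonate buffer, milk-blocked). HeLa-S3 lysate loaded at 1 mg/mL, 1 h at 4 °C, then washed. 15 min RT preincubation with inhibitor in DMSO; HDAC-Glo reagent added, luminescence read at 30-40 min. Concentrations are final. Background = no-antibody well; values are % activity versus DMSO control.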

[5] = molecular target: T1, Protein deacetylase HDAC6 (Homo sapiens); assay: Inhibition of HDAC6 in human U937 cells assessed as increase in acetyl-alpha-tubulin levels after 18 hrs by Western blot method; assay type: cell-based
Method in brief: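 U937 cells (10^6/well in RPMI-1640 with 10% FCS) treated 18 h at 37 °C, 5% CO2 with inhibitor or DMSO (1% final). Lysates separated on 16% SDS-PAGE and blotted to PVDF. Probed with anti-acetyl-α-tubulin(Lys40) and anti-acetyl-H3(Lys9), GAPDH as load control; ECL detection. Blots representative of three trials.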

Histone deacetylase 1 (Homo sapiens), sequence (Q13547 whole entry): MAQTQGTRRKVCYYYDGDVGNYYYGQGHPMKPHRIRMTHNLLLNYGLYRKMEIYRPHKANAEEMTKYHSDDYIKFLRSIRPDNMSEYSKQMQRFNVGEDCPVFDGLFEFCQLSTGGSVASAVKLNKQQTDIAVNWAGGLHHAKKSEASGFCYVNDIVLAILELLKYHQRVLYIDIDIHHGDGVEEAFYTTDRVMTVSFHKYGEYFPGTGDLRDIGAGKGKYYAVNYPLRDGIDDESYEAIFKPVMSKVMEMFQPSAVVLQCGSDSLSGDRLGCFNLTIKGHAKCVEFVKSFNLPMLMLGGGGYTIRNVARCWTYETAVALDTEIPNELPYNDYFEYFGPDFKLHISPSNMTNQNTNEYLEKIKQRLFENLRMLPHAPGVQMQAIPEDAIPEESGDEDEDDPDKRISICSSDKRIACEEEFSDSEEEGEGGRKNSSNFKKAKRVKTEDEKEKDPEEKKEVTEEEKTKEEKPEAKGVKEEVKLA

- Activity [1]: 32%
- Activity [2]: 86%
- Activity [3]: 68%
SMILES: CCC(CCCC(=O)Nc1ccccc1)CCC(=O)NO (stereo not given)

- Activity [4]: 16%
SMILES: O=C(CC[C@H](CCCC(=O)Nc1ccccc1)Cc1ccccc1)NO

- inhibition [5]: Dose-dependent effect
SMILES: O=C(CCC(CCCC(=O)Nc1ccccc1)Cc1ccccc1)NO (racemic)
